Test results as given in PMC3001191 (Cancer research, 2010).

Experiments:
[1] = tested on: cancer cell lines harboring ^V600D/EBRAF mutations; experiment: SRB growth inhibition assay, cell line panel; assay type: cell-based, human; conditions: 5 d exposure, ^V600D/EBRAF mutant lines
Outline: (§1)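 Growth inhibition was measured by sulforhodamine B across a panel of melanoma, colon and breast cancer cell lines after 5 d continuous exposure. Seeding density was optimized per line to keep growth logarithmic. Curves used 10-point dilution series in quadruplicate and were fitted to give IC50/GI50. Lines were grouped by BRAF/RAS mutation status for comparison.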

[2] = tested on: MEK phosphorylation in A375M xenografts; experiment: Pharmacodynamics, MEK phosphorylation in tumor xenografts; assay type: in vivo, mice; conditions: single oral dose of 20 mg/kg, 4 h, A375M tumors
Outline: (§2)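 Female Crl:CD1-Foxn1nu mice (>6 weeks) were inoculated s.c. with 10^7 A375M or 7 × 10^6 SW620 cells. Tumors were grown to 50–150 mm3. Groups of 3-4 mice received one 20 mg/kg oral gavage dose or vehicle and were culled 4 h later. Tumors were snap-frozen, lysed in NP40 buffer and homogenised. Equal protein was probed by quantitative fluorescent Western blot for phospho-MEK1/2 and total MEK1.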

[3] = tested on: MEK phosphorylation in SW620 xenografts; experiment: as above; assay type: in vivo, mice; conditions: single p.o. dose 20 mg/kg, 4 h, KRAS mutant SW620 tumors
Outline: as §2

[4] = tested on: cell lines in which BRAF is wildtype; experiment: SRB growth inhibition assay, cell line panel; assay type: cell-based, human; conditions: 5 d exposure
Outline: as §1

[5] = tested on: SKMEL23 cells; experiment: SRB growth inhibition assay, cell line panel; assay type: cell-based, human
Outline: as §1

[6] = target: BRAF (Homo sapiens, UniProt P15056); experiment: Z'-LYTE SelectScreen kinase profiling; assay type: biochemical
Sequence of BRAF (P15056 whole entry): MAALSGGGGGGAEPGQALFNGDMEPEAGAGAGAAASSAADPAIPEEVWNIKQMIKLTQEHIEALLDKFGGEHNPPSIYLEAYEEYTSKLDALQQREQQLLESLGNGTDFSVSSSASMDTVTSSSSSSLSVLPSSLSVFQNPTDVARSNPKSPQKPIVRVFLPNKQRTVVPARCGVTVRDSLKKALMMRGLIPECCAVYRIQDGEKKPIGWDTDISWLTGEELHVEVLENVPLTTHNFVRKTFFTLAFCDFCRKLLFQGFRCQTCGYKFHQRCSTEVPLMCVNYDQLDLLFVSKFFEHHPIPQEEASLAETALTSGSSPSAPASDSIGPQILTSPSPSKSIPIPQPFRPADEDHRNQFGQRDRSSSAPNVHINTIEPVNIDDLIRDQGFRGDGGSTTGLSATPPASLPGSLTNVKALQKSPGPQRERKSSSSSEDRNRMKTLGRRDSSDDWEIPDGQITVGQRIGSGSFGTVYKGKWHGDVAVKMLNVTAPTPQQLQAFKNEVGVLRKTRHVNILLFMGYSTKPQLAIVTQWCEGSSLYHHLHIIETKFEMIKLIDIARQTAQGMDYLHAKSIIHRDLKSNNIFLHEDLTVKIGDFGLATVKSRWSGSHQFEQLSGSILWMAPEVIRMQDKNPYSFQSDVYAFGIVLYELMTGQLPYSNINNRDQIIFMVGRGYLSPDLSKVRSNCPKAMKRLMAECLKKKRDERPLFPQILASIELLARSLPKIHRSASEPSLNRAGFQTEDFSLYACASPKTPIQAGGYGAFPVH

[7] = Pharmacokinetics in mice; assay type: in vivo; conditions: for concentration at 18 h: po, 10 mg/kg
Outline: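 Female BALB/cAnNCrl mice over 6 weeks old were dosed i.v. at 2 mg/kg (10 ml/kg, DMSO:Tween 20:water 10:1:89). Others received 10 mg/kg by oral gavage (10 ml/kg, DMSO:water 1:19). At 5 min (i.v. only), 15 and 30 min, and 1, 3, 6 and 18 h, 3 mice per point gave heparinized blood for plasma under isoflurane. Femoral muscle was also collected. Plasma levels were compared with the mean 5-d SRB GI50 of BRAF-mutant lines.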

[8] = target: COT (Homo sapiens, UniProt P41279); experiment: Z'-LYTE SelectScreen kinase profiling; assay type: biochemical
[9] = tested on: ^V600EBRAF A375M melanoma xenografts; experiment: Therapy study, xenograft growth; assay type: in vivo, mice; conditions: 20 mg/kg q.d. p.o. for 24 d, on completion of the experiment, p<0.05
Outline: (§3)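 Female Crl:CD1-Foxn1nu mice (>6 weeks) were implanted s.c. with 10^7 A375M or 7 × 10^6 SW620 cells. Tumors grew to 50–150 mm3, and groups of 8 were assigned by stratified tumor volume. Mice received 20 mg/kg/d by gavage (10 ml/kg, DMSO:water 1:19) or vehicle, for 24 d (A375M) or 23 d (SW620). Calipers measured tumors every 3-4 d, and mean volume ± SEM was plotted.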

[10] = tested on: ^V600EBRAF-expressing Ba/F3 cells; experiment: DNA synthesis; assay type: cell-based; conditions: Mus musculus, BaF3, 24 h, read-out: growth (DNA synthesis) inhibition
Outline: (§4)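 Ba/F3 lines stably expressing the mutant BRAF were cultured in RPMI1640 with 10% FBS at 37 °C in 10% CO2. Cells (1-5 × 10^4 per well) were exposed to compound for 24 h, with 0.08 µCi [3H]-thymidine added per well for the last 4 h. Cells were then captured on glass-fibre filters and washed twice with PBS and twice with methanol. Incorporated label was counted by scintillation.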

[11] = target: SRC (Homo sapiens, UniProt P12931); experiment: Z'-LYTE SelectScreen kinase profiling; assay type: biochemical
[12] = target: KIT (Homo sapiens, UniProt P10721); experiment: Z'-LYTE SelectScreen kinase profiling; assay type: biochemical
Sequence of KIT (P10721 26-976): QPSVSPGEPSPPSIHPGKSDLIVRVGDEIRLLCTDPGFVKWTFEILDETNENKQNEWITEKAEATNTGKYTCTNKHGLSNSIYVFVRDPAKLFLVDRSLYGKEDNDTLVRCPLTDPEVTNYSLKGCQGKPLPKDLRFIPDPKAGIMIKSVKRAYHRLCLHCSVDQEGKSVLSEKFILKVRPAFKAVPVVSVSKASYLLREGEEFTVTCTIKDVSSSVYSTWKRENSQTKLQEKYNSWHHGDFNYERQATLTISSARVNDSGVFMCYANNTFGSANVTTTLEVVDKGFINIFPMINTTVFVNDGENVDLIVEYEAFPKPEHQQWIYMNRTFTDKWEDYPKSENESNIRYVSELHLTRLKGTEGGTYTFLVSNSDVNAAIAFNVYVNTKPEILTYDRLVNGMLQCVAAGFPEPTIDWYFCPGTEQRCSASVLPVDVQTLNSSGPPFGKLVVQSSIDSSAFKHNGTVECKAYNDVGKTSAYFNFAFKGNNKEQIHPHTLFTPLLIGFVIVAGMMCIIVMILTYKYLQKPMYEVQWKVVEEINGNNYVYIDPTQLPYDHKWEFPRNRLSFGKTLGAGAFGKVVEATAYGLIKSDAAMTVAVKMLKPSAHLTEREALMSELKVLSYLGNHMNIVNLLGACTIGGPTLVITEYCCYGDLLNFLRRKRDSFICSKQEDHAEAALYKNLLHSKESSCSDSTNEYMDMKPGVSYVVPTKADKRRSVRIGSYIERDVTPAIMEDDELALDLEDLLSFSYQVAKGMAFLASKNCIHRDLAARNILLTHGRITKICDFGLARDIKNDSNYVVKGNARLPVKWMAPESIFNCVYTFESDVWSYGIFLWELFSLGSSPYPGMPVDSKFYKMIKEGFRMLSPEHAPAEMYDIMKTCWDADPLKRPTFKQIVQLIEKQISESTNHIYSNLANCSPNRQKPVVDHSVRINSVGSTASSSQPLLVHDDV

[13] = target: FGFR1 (Homo sapiens, UniProt P11362); experiment: Z'-LYTE SelectScreen kinase profiling; assay type: biochemical
[14] = target: ^T529N,V600EBRAF (Homo sapiens, UniProt P15056, T529N/V600E); experiment: DELFIA kinase assay, gatekeeper mutant; assay type: biochemical; conditions: at up to 10 μM
Sequence of ^T529N,V600EBRAF (P15056 whole entry T529N/V600E): as the sequence (P15056 whole entry) above, with T529N, V600E counted along it
Outline: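 Full-length recombinant BRAF construct carrying the gatekeeper and activating substitutions was tested in a 96-well DELFIA assay. The assay measured direct phosphorylation of bacterially produced GST-MEK at 100 µM ATP. Reactions ran in duplicate for 45 min at 20°C, within the linear range, across an 11-concentration response curve. Each value was the mean of 3 independent assays.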

[15] = target: LCK (Homo sapiens, UniProt P06239); experiment: Z'-LYTE SelectScreen kinase profiling; assay type: biochemical
Sequence of LCK (P06239 whole entry): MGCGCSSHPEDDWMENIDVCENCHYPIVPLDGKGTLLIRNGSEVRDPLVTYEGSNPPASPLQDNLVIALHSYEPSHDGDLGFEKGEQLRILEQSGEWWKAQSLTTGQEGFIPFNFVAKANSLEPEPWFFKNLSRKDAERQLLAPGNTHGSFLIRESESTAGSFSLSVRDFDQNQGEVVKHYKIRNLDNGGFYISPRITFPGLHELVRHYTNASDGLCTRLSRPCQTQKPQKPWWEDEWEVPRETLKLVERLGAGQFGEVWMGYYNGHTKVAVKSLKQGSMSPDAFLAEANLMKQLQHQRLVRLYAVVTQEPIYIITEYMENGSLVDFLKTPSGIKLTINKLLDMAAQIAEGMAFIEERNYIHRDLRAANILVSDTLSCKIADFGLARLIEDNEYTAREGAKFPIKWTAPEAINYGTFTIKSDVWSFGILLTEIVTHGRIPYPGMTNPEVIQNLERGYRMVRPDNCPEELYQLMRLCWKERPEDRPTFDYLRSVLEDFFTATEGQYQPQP

[16] = target: p38α (Homo sapiens, UniProt Q16539); experiment: Z'-LYTE SelectScreen kinase profiling; assay type: biochemical
Sequence of p38α (Q16539 whole entry): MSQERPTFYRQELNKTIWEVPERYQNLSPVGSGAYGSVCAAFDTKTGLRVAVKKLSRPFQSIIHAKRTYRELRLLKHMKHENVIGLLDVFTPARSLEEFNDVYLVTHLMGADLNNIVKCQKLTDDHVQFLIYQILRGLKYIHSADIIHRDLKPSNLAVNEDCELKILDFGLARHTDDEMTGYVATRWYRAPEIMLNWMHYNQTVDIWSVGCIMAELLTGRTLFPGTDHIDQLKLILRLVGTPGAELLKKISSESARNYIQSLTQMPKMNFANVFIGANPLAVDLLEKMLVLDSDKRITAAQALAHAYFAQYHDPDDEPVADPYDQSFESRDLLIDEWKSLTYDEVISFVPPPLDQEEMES

[17] = tested on: ERK1/2 phosphorylation in WM266.4 cells; experiment: Phospho-ERK cell-based ELISA; design: species or system human; conditions: cellular potency greater
[18] = tested on: ^G12VKRAS mutant human colorectal carcinoma SW620 xenografts; experiment: Therapy study, xenograft growth; assay type: in vivo, mice; conditions: 20 mg/kg daily p.o. for 23 d
Outline: as §3

[19] = tested on: ^T529N,V600EBRAF-expressing Ba/F3 cells; experiment: DNA synthesis; assay type: cell-based; conditions: Mus musculus, BaF3, 24 h, read-out: growth (DNA synthesis) inhibition
Outline: as §4

[20] = tested on: SW620 cells; experiment: MTS cell proliferation assay; assay type: cell-based, human; conditions: 72 h
Outline: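 SW620 cells in DMEM with 10% FBS received a range of compound concentrations for 72 h. Proliferation was quantified with MTS reagent. Seeding density was optimized so growth stayed logarithmic throughout treatment. Wells were run in quadruplicate, and comparisons used a t-test.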

[21] = tested on: MEK and ERK phosphorylation in BRAF wild-type D35 melanoma cells; experiment: Western blotting of MAPK signaling; assay type: cell-based; conditions: 24 h, concentrations up to 10 μM
Outline: (§5)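 Cells in DMEM with 10% FBS were exposed to a concentration series for 24 h and lysed. Lysates were blotted for phospho-MEK1/2, MEK1, phospho-ERK1/2, ERK2 and cyclin D1. Detection used Alexa Fluor 680 and 800CW secondary antibodies, with quantification on an infrared scanner.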

[22] = target: RET (Homo sapiens, UniProt P07949); experiment: Z'-LYTE SelectScreen kinase profiling; assay type: biochemical
Sequence of RET (P07949 29-1114): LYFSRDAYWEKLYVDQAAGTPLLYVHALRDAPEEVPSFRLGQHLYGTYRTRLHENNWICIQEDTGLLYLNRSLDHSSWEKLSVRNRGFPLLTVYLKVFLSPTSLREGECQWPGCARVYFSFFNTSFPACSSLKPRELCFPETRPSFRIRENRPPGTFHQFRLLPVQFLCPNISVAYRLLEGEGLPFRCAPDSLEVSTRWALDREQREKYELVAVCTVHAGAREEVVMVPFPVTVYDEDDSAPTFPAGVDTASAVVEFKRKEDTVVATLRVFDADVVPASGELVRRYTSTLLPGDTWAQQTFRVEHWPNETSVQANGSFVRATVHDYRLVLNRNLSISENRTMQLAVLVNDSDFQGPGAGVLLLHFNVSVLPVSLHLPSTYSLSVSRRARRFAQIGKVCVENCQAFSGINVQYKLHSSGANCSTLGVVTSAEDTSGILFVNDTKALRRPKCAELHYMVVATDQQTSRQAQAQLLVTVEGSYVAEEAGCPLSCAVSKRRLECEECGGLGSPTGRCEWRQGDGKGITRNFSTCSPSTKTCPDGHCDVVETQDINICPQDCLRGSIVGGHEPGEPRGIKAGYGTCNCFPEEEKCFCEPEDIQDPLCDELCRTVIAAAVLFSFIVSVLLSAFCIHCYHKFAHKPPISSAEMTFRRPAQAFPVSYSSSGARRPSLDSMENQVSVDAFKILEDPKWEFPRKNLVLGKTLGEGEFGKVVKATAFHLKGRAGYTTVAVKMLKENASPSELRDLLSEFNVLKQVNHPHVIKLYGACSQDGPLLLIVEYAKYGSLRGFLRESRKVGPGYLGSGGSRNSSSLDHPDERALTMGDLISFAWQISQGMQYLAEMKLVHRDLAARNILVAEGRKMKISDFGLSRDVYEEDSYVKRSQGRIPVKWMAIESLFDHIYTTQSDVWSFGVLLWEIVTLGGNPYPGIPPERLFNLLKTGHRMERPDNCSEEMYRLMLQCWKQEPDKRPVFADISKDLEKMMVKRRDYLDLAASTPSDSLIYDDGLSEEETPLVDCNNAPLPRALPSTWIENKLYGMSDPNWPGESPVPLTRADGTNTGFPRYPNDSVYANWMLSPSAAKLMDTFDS

[23] = tested on: MEK and ERK phosphorylation in KRAS mutant SW620 colorectal carcinoma cells; experiment: Western blotting of MAPK signaling; assay type: cell-based, human; conditions: 24 h
Outline: as §5

[24] = target: MET (Homo sapiens, UniProt P08581); experiment: Z'-LYTE SelectScreen kinase profiling; assay type: biochemical
[25] = target: ^V600EBRAF (Homo sapiens, UniProt P15056, V600E); experiment: Z'-LYTE SelectScreen kinase profiling; assay type: biochemical
Sequence of ^V600EBRAF (P15056 whole entry V600E): as the sequence (P15056 whole entry) above, with V600E counted along it

[26] = target: VEGFR2 (Homo sapiens, UniProt P35968); experiment: Z'-LYTE SelectScreen kinase profiling; assay type: biochemical
Sequence of VEGFR2 (P35968 20-1356): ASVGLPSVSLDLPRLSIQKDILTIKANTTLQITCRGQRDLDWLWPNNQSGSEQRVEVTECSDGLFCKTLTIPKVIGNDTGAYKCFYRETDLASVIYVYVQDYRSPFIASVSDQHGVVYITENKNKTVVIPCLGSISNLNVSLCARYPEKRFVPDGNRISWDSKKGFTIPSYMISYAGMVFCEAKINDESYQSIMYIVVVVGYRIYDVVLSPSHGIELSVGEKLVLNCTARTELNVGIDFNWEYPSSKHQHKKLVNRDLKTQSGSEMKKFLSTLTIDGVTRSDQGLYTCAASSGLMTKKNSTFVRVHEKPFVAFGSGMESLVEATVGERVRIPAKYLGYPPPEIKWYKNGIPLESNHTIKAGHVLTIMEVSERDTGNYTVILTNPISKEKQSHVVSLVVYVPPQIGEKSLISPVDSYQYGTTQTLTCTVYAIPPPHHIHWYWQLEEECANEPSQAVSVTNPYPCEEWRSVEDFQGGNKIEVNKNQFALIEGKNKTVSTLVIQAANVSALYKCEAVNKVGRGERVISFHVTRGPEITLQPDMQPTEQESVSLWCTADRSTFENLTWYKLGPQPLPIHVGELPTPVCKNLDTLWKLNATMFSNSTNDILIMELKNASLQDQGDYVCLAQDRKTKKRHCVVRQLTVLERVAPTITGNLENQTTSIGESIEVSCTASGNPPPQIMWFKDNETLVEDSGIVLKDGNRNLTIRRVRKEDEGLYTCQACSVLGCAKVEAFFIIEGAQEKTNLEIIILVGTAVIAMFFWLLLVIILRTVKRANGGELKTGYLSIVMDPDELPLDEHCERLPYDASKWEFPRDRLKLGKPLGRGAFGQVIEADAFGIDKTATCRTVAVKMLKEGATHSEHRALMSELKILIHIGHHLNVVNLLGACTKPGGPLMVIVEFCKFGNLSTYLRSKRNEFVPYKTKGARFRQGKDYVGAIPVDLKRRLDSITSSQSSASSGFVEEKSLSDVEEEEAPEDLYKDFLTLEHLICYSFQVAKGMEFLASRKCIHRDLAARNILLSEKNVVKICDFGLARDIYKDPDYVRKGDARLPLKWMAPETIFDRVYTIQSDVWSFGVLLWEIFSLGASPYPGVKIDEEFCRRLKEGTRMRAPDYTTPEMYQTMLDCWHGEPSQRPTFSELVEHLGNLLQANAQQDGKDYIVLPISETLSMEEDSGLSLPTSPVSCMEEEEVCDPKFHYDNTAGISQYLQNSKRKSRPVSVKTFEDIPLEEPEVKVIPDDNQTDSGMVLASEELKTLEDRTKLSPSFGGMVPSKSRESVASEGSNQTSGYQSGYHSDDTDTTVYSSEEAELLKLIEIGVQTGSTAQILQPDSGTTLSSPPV

[27] = tested on: MEK and ERK phosphorylation in ^V600DBRAF WM266.4 cells; experiment: Western blotting of MAPK signaling; assay type: cell-based, human; conditions: 24 h
Outline: as §5

[28] = target: VEGFR1 (Homo sapiens, UniProt P17948); experiment: Z'-LYTE SelectScreen kinase profiling; assay type: biochemical
[29] = tested on: WM266.4 (^V600DBRAF) cells; experiment: DNA synthesis; assay type: cell-based, human; conditions: WM266.4 cells, 0.1 μM 1t for 24 h
Outline: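 Cells were grown in DMEM with 10% FBS at 37 °C in 10% CO2. They were seeded at 10^5 per well in 6-well plates and treated with 0.1 µM compound for 24 h. DNA synthesis was measured with 0.8 µCi tritiated label per well. Cells were harvested by trypsinization and an aliquot was filter-captured and scintillation-counted as for suspension cells.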

[30] = Tolerability in mice; assay type: in vivo
[31] = target: p38γ (Homo sapiens, UniProt P53778); experiment: Z'-LYTE SelectScreen kinase profiling; assay type: biochemical
[32] = tested on: panel of 80 kinases; experiment: Selectivity profile against 80 kinase panel; assay type: biochemical, human; conditions: 1 μM 1t
Outline: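 Each of 80 kinases was screened at a single 1 µM concentration using the commercial SelectScreen panel under the provider's protocols. Results were expressed as percent inhibition of kinase activity, and kinases inhibited by >70% were singled out.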

[33] = tested on: ^V600EBRAF mutant HT29 cells; experiment: SRB growth inhibition assay, cell line panel; assay type: cell-based, human
Outline: as §1

[34] = target: PDGFRβ (Homo sapiens, UniProt P09619); experiment: Z'-LYTE SelectScreen kinase profiling; assay type: biochemical
[35] = target: CRAF (Homo sapiens, UniProt P04049, Y340D/Y341D); experiment: Z'-LYTE SelectScreen kinase profiling; assay type: biochemical
[36] = target: PDGFRα (Homo sapiens, UniProt P16234); experiment: Z'-LYTE SelectScreen kinase profiling; assay type: biochemical
[37] = tested on: ^V600EBRAF in cells; conditions: cited from earlier work
[38] = tested on: ^V600EBRAF purified kinase; conditions: cited from earlier work
[39] = female, BALB/cAnNCrl, mouse, plasma, iv, 2 mg/kg
[40] = continuous daily dosing 20 mg/kg in therapy experiments

**Q.** With `CSc1cc(Oc2ccnc3[nH]c(=O)cnc23)ccc1NC(=O)Nc1cc(C(C)(C)C)nn1-c1ccc(C)cc1` [Compound 1t, 1-(3-tert-butyl-1-p-tolyl-1H-pyrazol-5-yl)-3-(2-(methylthio)-4-(3-oxo-3,4-dihydropyrido[2,3-b]pyrazin-8-yloxy)phenyl)urea] as the compound, how does the growth inhibition [1] read?
**A.** inhibits the growth

**Q.** What about the “inhibition of MEK phosphorylation” value [2] of the same compound?
**A.** observed

**Q.** What about the “increase in MEK phosphorylation” value [3] of the same compound?
**A.** 2 fold

**Q.** And the growth inhibition [4]?
**A.** relatively ineffective

**Q.** And the “sensitivity relative to the other BRAF/RAS wildtype cells” value [5]?
**A.** considerably more sensitive

**Q.** What about the IC50 [6] of the same compound?
**A.** 81 nM

**Q.** What about the “fold less active against wildtype BRAF than against ^V600EBRAF” value ([6]; SelectScreen Panel) of the same compound?
**A.** more than 6 fold

**Q.** What about the concentration at 18 h ([7]; female, BALB/cAnNCrl, mouse, femoral muscle) of the same compound?
**A.** > 3 µM

**Q.** And the clearance [7, 39]?
**A.** 0.00667 mL/min

**Q.** What about the half-life [7, 39] of the same compound?
**A.** 6.8 h

**Q.** And the concentration at 18 h ([7]; female, BALB/cAnNCrl, mouse, plasma)?
**A.** > 19 µM

**Q.** What about the “plasma concentration relative to average GI50 for BRAF mutant cancer cell lines” value ([7]; mice) of the same compound?
**A.** over 100 fold

**Q.** What about the IC50 [8] of the same compound?
**A.** > 10000 nM

**Q.** And the tumor growth inhibition [9]?
**A.** 50%

**Q.** And the inhibition at 1 µM [10]?
**A.** 96%

**Q.** What about the IC50 [11] of the same compound?
**A.** 23 nM

**Q.** And the IC50 [12]?
**A.** > 10000 nM

**Q.** What about the IC50 [13] of the same compound?
**A.** 2580 nM

**Q.** And the “inhibition of ^T529N,V600EBRAF kinase activity” value [14]?
**A.** not inhibited

**Q.** What about the IC50 [15] of the same compound?
**A.** 6 nM

**Q.** What about the IC50 [16] of the same compound?
**A.** 285 nM

**Q.** What about the “cellular potency relative to inhibition of recombinant ^V600EBRAF in vitro” value [17] of the same compound?
**A.** approximately 4 fold

**Q.** And the tumor growth inhibition [18]?
**A.** No inhibition of tumor growth

**Q.** And the inhibition at 1 µM [19]?
**A.** 21%

**Q.** What about the effect on proliferation [20] of the same compound?
**A.** small increase in proliferation

**Q.** And the “MEK and ERK phosphorylation / cyclin D1 response” value [21]?
**A.** no such responses are observed

**Q.** What about the IC50 [22] of the same compound?
**A.** 4860 nM

**Q.** And the “effect on MEK and ERK phosphorylation” value [23]?
**A.** profound increase

**Q.** What about the IC50 [24] of the same compound?
**A.** > 10000 nM

**Q.** And the IC50 [25]?
**A.** 13 nM

**Q.** And the IC50 [26]?
**A.** 1000 nM

**Q.** What about the “fold less active against VEGFR2/KDR than against ^V600EBRAF” value ([26]; SelectScreen Panel) of the same compound?
**A.** more than 50 fold

**Q.** And the “concentration inhibiting MEK and ERK phosphorylation” value [27]?
**A.** 10 to 100 nM

**Q.** What about the IC50 [28] of the same compound?
**A.** 5160 nM

**Q.** What about the “inhibition of DNA synthesis” value [29] of the same compound?
**A.** profound inhibition

**Q.** And the “adverse effects / body weight” value ([30]; 10 and 20 mg/kg/d p.o. for 4 d, body weight monitored a further 27 d)?
**A.** No adverse effects were observed

**Q.** What about the body weight loss [30, 40] of the same compound?
**A.** less than 10%

**Q.** What about the deaths [30, 40] of the same compound?
**A.** does not cause any deaths

**Q.** And the IC50 [31]?
**A.** 1020 nM

**Q.** And the “inhibition of kinases in an 80 kinase panel” value [32]?
**A.** failed to inhibit most of the kinases

**Q.** And the “sensitivity relative to the majority of the other BRAF mutant cell lines” value [33]?
**A.** less sensitive

**Q.** What about the IC50 [34] of the same compound?
**A.** 2430 nM

**Q.** What about the IC50 [35] of the same compound?
**A.** 12 nM

**Q.** What about the IC50 [36] of the same compound?
**A.** 439 nM

**Q.** Which results are given for `CNC(=O)c1cc(Oc2ccc(NC(=O)Nc3ccc(Cl)c(C(F)(F)F)c3)cc2)ccn1` [sorafenib]?
**A.** activity against ^V600EBRAF in cells [37]: 2 to 5 µM; fold less active in cells than against the purified kinase [37]: approximately 100 fold; activity against the purified kinase in vitro [38]: 40 nM
